# Assay results pooled from the literature.
# Protocols differ between the studies behind these lines.
# Observed: cell growth or viability
Compound,cell line,test,conditions,endpoint,value
CC(=NNC(=O)COc1ccc2c(C)c(Cc3ccccc3)c(=O)oc2c1C)c1ccc(Br)cc1,MDA-MB-231,MTT,125 µg/mL,viability,29%
C[C@@H]1CC[C@@H]([C@](C)(O)CNCc2cccc3ccccc23)[C@H](OCc2ccccc2)C1,MDA-MB-231,MTT,"30 µM, 72 h",inhibition,61%
C=CCOc1ccc2c(C)c(CC)c(=O)oc2c1C,MDA-MB-231,MTT,250 µg/mL,viability,20.2%
C[C@@H]1CC[C@@H]([C@](O)(CNCc2cccc3ccccc23)COCc2ccccc2)[C@H](OCc2ccccc2)C1,MDA-MB-231,MTT,"10 µM, 72 h",inhibition,96.8%
Cc1c(Cc2ccccc2)c(=O)oc2c(C)c(OCC(=O)NN=Cc3ccc([N+](=O)[O-])cc3)ccc12,MDA-MB-231,MTT,31.25 µg/mL,viability,37.2%
C[C@@H]1CC[C@@H]([C@](O)(CNCc2ccccc2)COCc2ccccc2)[C@H](OCc2ccccc2)C1,MDA-MB-231,MTT,"10 µM, 72 h",inhibition,97.8%
Cc1c(C(=O)O)ccc2c3n(nc12)[C@@H]1[C@H](C3)N(CC2CC2)[C@@]2(C(=O)Nc3cc(Cl)ccc32)[C@H]1c1cccc(Cl)c1F,hTERT-RPE1,,,IC50,16 nM
C=CC(=O)NC1CCN(c2ncc3ncnc(Nc4ccc(Oc5ccc6c(c5)ncn6C)c(C)c4)c3n2)CC1,LCLC-103H,,,EC50,2.82 nM
CCC[C@H]1NC(=O)[C@H](Cc2cc(Cl)ccc2-c2cnn(C)c2)N(C)C(=O)[C@H](CC(C)C)NC(=O)[C@@H](N(C)C(=O)[C@H](CCCCN2CCOCC2)NC(=O)[C@@H](c2cccnc2)C2CCCCC2)CCCCNC1=O,NCI-H526,MTT,5 days,GI50,3400 nM
CCOc1ccc2c(C)c(CC)c(=O)oc2c1C,MDA-MB-231,MTT,31.25 µg/mL,viability,100%
COc1ccc(COC[C@@](O)(CNCc2ccccc2)[C@@H]2CC[C@@H](C)C[C@H]2OCc2ccc(OC)cc2)cc1,MDA-MB-231,MTT,"10 µM, 72 h",inhibition,99.5%
C[C@H](NC(=O)[C@H](CC(=O)NCC(C)(C)C)NC(=O)C(=O)c1c[nH]c2ccccc12)C(=O)NCc1ccc(F)cc1F,A-375,resazurin,48 h,IC50,8870 nM
CCCN1C(=O)[C@H](CC(C)C)NC(=O)[C@@H](N(C)C(=O)[C@H](CC2CCC2)NC(=O)[C@@H]2C[C@@H](F)CN2C(=O)[C@@](C)(O)C(F)(F)F)CCCCNC(=O)C2(CC2)NC(=O)[C@@H]1Cc1cc(Cl)ccc1Cl,NCI-H526,MTT,5 days,GI50,41 nM
CCc1c(C)c2ccc(OCC(=O)NNC(=S)Nc3ccccc3)c(C)c2oc1=O,MDA-MB-231,MTT,125 µg/mL,viability,8.46%
C[C@@H]1CC[C@@H]([C@](O)(CNCc2ccc(F)cc2)COCc2ccc(F)cc2)[C@H](OCc2ccc(F)cc2)C1,MDA-MB-231,MTT,"10 µM, 72 h",inhibition,88.9%
